One assay concerns MRC5. Put plainly: Cytotoxicity against human MRC5 SV2 cells after 72 hrs. It counts as cell-based. The note with it: MRC5, 72 h. In outline: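 MRC-5 SV2 human fetal lung fibroblasts grown in MEM with L-glutamine, NaHCO3 and 5% FCS at 37 °C, 5% CO2. 10^4 cells/well seeded onto prediluted compounds, 72 h at 37 °C. Viability by resazurin added for 24 h, fluorescence at ex 530/em 590 nm. IC50 from duplicate determinations.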

In the next assay the test system is Plasmodium falciparum. Put plainly: Antiplasmodial activity against chloroquine-susceptible Plasmodium falciparum GHA strain infected in human erythrocytes after 72 hrs by spectrophotometry. It counts as functional, organism-based. As to conditions: read-out: IC50. In outline: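 P. falciparum cultured in human A+ erythrocytes in RPMI-1640 with 10% human serum, 37 °C, low oxygen (3% O2, 4% CO2, 93% N2). Infected red cell suspension (1% parasitemia, 2% hematocrit) incubated with compounds 72 h, then frozen. Growth read by Malstat method: NBT/PES added, 2 h in dark, absorbance at 655 nm. IC50 from duplicate determinations.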

Structures are written as SMILES.

For the compound `CN(CCCN1CC(=O)N2[C@H](c3ccc4c(c3)OCO4)c3[nH]c4ccccc4c3C[C@@H]2C1=O)Cc1ccccc1`, the IC50 in the assay on MRC5 and in the assay on Plasmodium falciparum was 8 µM in each case.

For `O=C1[C@H]2Cc3c([nH]c4cc(F)ccc34)[C@@H](c3ccc4c(c3)OCO4)N2C(=O)CN1[C@@H]1CCN(Cc2ccccc2)C1` (mixture of isomers), the results for the IC50 with MRC5 and with Plasmodium falciparum were 16 µM and 1.26 µM, respectively.

With `CCCCc1ccc(N2CC(=O)N3[C@H](c4ccc5c(c4)OCO5)c4[nH]c5ccccc5c4C[C@@H]3C2=O)cc1`, the IC50 with MRC5 and in the assay on Plasmodium falciparum was over 64 µM throughout.

On to `O=C1[C@H]2Cc3c([nH]c4ccccc34)[C@@H](c3ccc4c(c3)OCO4)N2C(=O)CN1c1ccc(CN2CCOCC2)cc1`, for which the IC50 is over 64 µM in the assay on MRC5 and 19 µM in the assay on Plasmodium falciparum.

Take `O=C1N[C@@H](COCc2ccccc2)C(=O)N2[C@H](c3ccc4c(c3)OCO4)c3[nH]c4ccccc4c3C[C@H]12`: the IC50 in the assay on MRC5 and in the assay on Plasmodium falciparum was over 64 µM in each case.

As for `O=C1[C@H]2Cc3c([nH]c4ccccc34)[C@@H](c3ccc4c(c3)OCO4)N2C(=O)CN1c1ccc(Cl)cc1`, the results for the IC50 in the assay on MRC5 and in the assay on Plasmodium falciparum were over 64 µM and 60 µM, respectively.

`O=C1[C@H]2Cc3c([nH]c4ccccc34)[C@@H](c3ccc4c(c3)OCO4)N2C(=O)CN1c1ccc(C(F)(F)F)cc1`: the IC50 in the assay with MRC5 and with Plasmodium falciparum was over 64 µM in each case.

In the case of `O=C1[C@H]2Cc3c([nH]c4ccccc34)[C@@H](c3ccc4c(c3)OCO4)N2C(=O)CN1c1cccc(Cl)c1`, the IC50 with MRC5 and in the assay on Plasmodium falciparum was over 64 µM throughout.

As to `Cn1c2c(c3ccccc31)C[C@@H]1C(=O)N([C@@H]3CCN(Cc4ccccc4)C3)CC(=O)N1[C@@H]2c1ccc2c(c1)OCO2`, the IC50 with MRC5 is over 64 µM; in the assay on Plasmodium falciparum, 9 µM.

Take `O=C1[C@H]2Cc3c([nH]c4ccccc34)[C@@H](c3ccc4c(c3)OCO4)N2C(=O)CN1[C@@H]1CCNC1`: the figures for the IC50 with MRC5 and in the assay with Plasmodium falciparum were over 64 µM and 12 µM, respectively.

`CC(C)(C)OC(=O)CC[C@@H]1NC(=O)[C@H]2Cc3c([nH]c4ccccc34)[C@@H](c3ccc4c(c3)OCO4)N2C1=O`: the values for the concentration for half-maximal inhibition (IC50) in the assay on MRC5 and with Plasmodium falciparum were over 64 µM and 60 µM, respectively.

`O=C1[C@H]2Cc3c([nH]c4ccccc34)[C@@H](c3ccc4c(c3)OCO4)N2C(=O)CN1[C@H]1CCN(Cc2ccccc2)C1`: the 50% inhibitory concentration (IC50) in the assay with MRC5 was over 64 µM; with Plasmodium falciparum, 10 µM.

As to `O=C1[C@H]2Cc3c([nH]c4ccccc34)[C@@H](c3ccc4c(c3)OCO4)N2C(=O)CN1c1cccc(CN2CCNCC2)c1`, the IC50 with MRC5 was determined as 8 µM; with Plasmodium falciparum, 10 µM.

`CCCCN1CC(=O)N2[C@H](c3ccc4c(c3)OCO4)c3[nH]c4ccccc4c3C[C@@H]2C1=O`: the IC50 in the assay with MRC5 and with Plasmodium falciparum was over 64 µM each time.

Take `CC(C)(C)OC(=O)N1CCN(c2ccc(N3CC(=O)N4[C@H](c5ccc6c(c5)OCO6)c5[nH]c6ccccc6c5C[C@@H]4C3=O)cc2)CC1`: the IC50 in the assay on MRC5 and with Plasmodium falciparum was over 64 µM throughout.

Turning to `Cn1ccnc1CN1CCC(N2CC(=O)N3[C@H](c4ccc5c(c4)OCO5)c4[nH]c5ccccc5c4C[C@@H]3C2=O)CC1`, the IC50 came to 62 µM in the assay with MRC5 and 4 µM in the assay on Plasmodium falciparum.

Regarding `O=C1[C@H]2Cc3c([nH]c4ccccc34)[C@@H](c3ccc4c(c3)OCO4)N2C(=O)CN1C1CCNCC1`, the IC50 with MRC5 is over 64 µM; in the assay on Plasmodium falciparum, 32 µM.

In the case of `NN1CC(=O)N2[C@H](c3ccc4c(c3)OCO4)c3[nH]c4ccccc4c3C[C@@H]2C1=O`, the IC50 in the assay with MRC5 and in the assay on Plasmodium falciparum was over 64 µM throughout.

Regarding `O=C1[C@H]2Cc3c([nH]c4ccccc34)[C@@H](c3ccc4c(c3)OCO4)N2C(=O)CN1c1ccsc1`, the IC50 in the assay with MRC5 and with Plasmodium falciparum was over 64 µM throughout.

For the compound `O=C1[C@H]2Cc3c([nH]c4ccccc34)[C@@H](c3ccc4c(c3)OCO4)N2C(=O)CN1CCc1ccc(O)cc1`, the IC50 in the assay on MRC5 was over 64 µM; with Plasmodium falciparum, 16 µM.

As for `O=C1NCC(=O)N2[C@H](c3ccc4c(c3)OCO4)c3[nH]c4ccccc4c3C[C@H]12` [NORTADALAFIL], the IC50 in the assay on MRC5 and with Plasmodium falciparum was over 64 µM each time.

For the compound `Cc1cccc(N2CC(=O)N3[C@H](c4ccc5c(c4)OCO5)c4[nH]c5ccccc5c4C[C@@H]3C2=O)c1`, the IC50 in the assay with MRC5 and in the assay with Plasmodium falciparum was over 64 µM in each case.

On to `O=C1[C@H]2Cc3c([nH]c4ccccc34)[C@@H](c3ccc4c(c3)OCO4)N2C(=O)CN1CCCn1ccnc1`, for which the IC50 is over 64 µM with MRC5 and 9 µM with Plasmodium falciparum.

Take `O=C1[C@H]2Cc3c([nH]c4ccccc34)[C@@H](c3ccc4c(c3)OCO4)N2C(=O)CN1c1cncnc1`: the IC50 in the assay on MRC5 is over 64 µM; in the assay on Plasmodium falciparum, 56 µM.

Take `CN1CC(=O)N2[C@H](c3ccc4c(c3)OCO4)c3[nH]c4ccccc4c3C[C@@H]2C1=O` [TADALAFIL]: the IC50 in the assay on MRC5 and in the assay with Plasmodium falciparum was over 64 µM throughout.

As to `O=C1[C@H]2Cc3c([nH]c4ccccc34)[C@@H](c3ccc4c(c3)OCO4)N2C(=O)CN1c1ccc(N2CCNCC2)cc1`, the IC50 in the assay with MRC5 is 8 µM; in the assay with Plasmodium falciparum, 7 µM.

In the case of `O=C1[C@H]2Cc3c([nH]c4ccccc34)[C@@H](c3ccc4c(c3)OCO4)N2C(=O)CN1c1cccs1`, the IC50 with MRC5 and with Plasmodium falciparum was over 64 µM throughout.

Turning to `CN(CCN1CC(=O)N2[C@H](c3ccc4c(c3)OCO4)c3[nH]c4ccccc4c3C[C@@H]2C1=O)Cc1ccccc1`, the figures for the IC50 in the assay with MRC5 and with Plasmodium falciparum were over 64 µM and 7 µM, respectively.

Consider `O=C1[C@H]2Cc3c([nH]c4ccc(Br)cc34)[C@@H](c3ccc4c(c3)OCO4)N2C(=O)CN1[C@@H]1CCN(Cc2ccccc2)C1` (mixture of isomers), for which the results for the IC50 in the assay on MRC5 and in the assay on Plasmodium falciparum were 10 µM and 7 µM, respectively.

As for `O=C1[C@H]2Cc3c([nH]c4ccccc34)[C@@H](c3ccc4c(c3)OCO4)N2C(=O)CN1CCN1CCOCC1`, the IC50 was over 64 µM in the assay on MRC5 and 22 µM with Plasmodium falciparum.

With `O=C1[C@H]2Cc3c([nH]c4ccccc34)[C@H](c3ccc4c(c3)OCO4)N2C(=O)CN1[C@@H]1CCN(Cc2ccccc2)C1`, the IC50 is over 64 µM in the assay with MRC5 and 50 µM in the assay on Plasmodium falciparum.

For the compound `O=C1N[C@@H](Cc2c[nH]c3ccccc23)C(=O)N2[C@H](c3ccc4c(c3)OCO4)c3[nH]c4ccccc4c3C[C@H]12`, the values for the half-inhibitory concentration (IC50) with MRC5 and in the assay with Plasmodium falciparum were 35 µM and 25 µM, respectively.

Consider `CC(C)(C)OC(=O)N1CCN(Cc2cccc(N3CC(=O)N4[C@H](c5ccc6c(c5)OCO6)c5[nH]c6ccccc6c5C[C@@H]4C3=O)c2)CC1`, for which the figures for the IC50 in the assay with MRC5 and with Plasmodium falciparum were over 64 µM and 23 µM, respectively.

Regarding `COc1ccc(N2CC(=O)N3[C@H](c4ccc5c(c4)OCO5)c4[nH]c5ccccc5c4C[C@@H]3C2=O)cc1`, the IC50 in the assay on MRC5 and with Plasmodium falciparum was over 64 µM in each case.

Regarding `O=C1[C@H]2Cc3c([nH]c4ccccc34)[C@@H](c3ccc4c(c3)OCO4)N2C(=O)CN1c1ccccc1`, the IC50 with MRC5 and with Plasmodium falciparum was over 64 µM each time.

As to `O=C1[C@H]2Cc3c([nH]c4ccccc34)[C@@H](c3ccc4c(c3)OCO4)N2C(=O)CN1Cc1ccc(N2CCOCC2)cc1`, the IC50 in the assay with MRC5 was over 64 µM; with Plasmodium falciparum, 9 µM.

The IC50 is the concentration needed to halve the response being measured.

For the origin of these results see ChEMBL document CHEMBL1773068, “Drug to genome to drug: discovery of new antiplasmodial compounds” (J Med Chem, 2011).
